Sampled rows, rich in hits. Any-hit rate of the full collection: about 2.3%.
TRPC4 act = TRPC4 (mouse) channel activation; Q9QUQ5; HEK293 TRPC4beta/mu-opioid, Fluo4 calcium fluorescence; stronger effect = higher value; B-score at 10 µM; actives 0.49% (n = 310,000);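 active = B-score above 5 SD of library B-scores, and initial fluorescence ratio not above library mean plus 5 SD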;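 also: positive B-score marks a calcium rise read as TRPC4 activation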
Target sequence (Q9QUQ5 whole entry, looked up): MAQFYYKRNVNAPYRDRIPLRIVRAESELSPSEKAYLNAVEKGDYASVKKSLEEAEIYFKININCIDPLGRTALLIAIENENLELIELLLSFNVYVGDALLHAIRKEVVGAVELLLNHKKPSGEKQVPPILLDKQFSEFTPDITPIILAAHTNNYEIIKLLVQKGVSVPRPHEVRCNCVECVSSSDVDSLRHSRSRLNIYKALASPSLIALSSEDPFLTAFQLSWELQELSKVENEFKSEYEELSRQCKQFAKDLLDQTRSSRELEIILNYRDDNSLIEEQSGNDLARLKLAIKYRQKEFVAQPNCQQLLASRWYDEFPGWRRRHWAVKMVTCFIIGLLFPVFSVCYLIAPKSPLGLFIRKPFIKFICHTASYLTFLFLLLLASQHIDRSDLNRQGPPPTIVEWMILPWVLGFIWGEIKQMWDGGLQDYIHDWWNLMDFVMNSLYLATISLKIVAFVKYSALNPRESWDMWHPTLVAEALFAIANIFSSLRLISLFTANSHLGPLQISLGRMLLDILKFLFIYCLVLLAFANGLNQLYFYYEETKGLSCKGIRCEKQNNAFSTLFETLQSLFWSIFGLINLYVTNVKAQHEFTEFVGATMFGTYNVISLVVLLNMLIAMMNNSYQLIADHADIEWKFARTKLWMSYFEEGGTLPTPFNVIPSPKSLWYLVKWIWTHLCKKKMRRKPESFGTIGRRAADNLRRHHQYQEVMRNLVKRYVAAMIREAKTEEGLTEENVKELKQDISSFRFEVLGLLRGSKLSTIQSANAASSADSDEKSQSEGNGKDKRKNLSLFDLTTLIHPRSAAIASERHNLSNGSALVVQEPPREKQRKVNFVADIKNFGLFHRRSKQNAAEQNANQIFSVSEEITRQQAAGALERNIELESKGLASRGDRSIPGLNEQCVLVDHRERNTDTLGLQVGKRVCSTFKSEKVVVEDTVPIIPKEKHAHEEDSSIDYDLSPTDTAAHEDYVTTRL
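Incubation: 45 min room-temperature Fluo4 loading, 110 s read / System: HEK293 cells stably co-expressing mouse TRPC4beta and mu-opioid receptor / Signal: Fluo4 fluorescence, kinetic / Control set: buffer (low) and maximal DAMGO (high) / Measure: integrated baseline-normalised fluorescence ratio, converted to per-well B score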
TRPC4 potent = allosterically enhances the mouse TRPC4 cation channel | Q9QUQ5 | HEK293 TRPC4beta/mu-opioid, DAMGO EC20, Fluo-4 Ca2+ flux; stronger effect = higher value | B-score at 10 µM | actives 0.42% (n = 310,000);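 active = B-score of calcium response area above 5 SD of library B-scores, with initial fluorescence ratio within 5 SD of library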;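 also: B-score of integrated fluorescence ratio over time as area under calcium response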
TRPC6 act = activates the mouse TRPC6 cation channel | Q61143 | B-score at 10 µM | actives 0.13% (n = 310,000) | HEK293-TRPC6 membrane potential dye fluorescence; stronger effect = higher value | AID 2550;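 active = B-score of the integrated fluorescence ratio above library mean plus 3 SD, and starting fluorescence ratio within library mean plus 5 SD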;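 also: higher score means more depolarization so channel activation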
TRPC4 block = blocks the mouse TRPC4 cation channel; Q9QUQ5; HEK293 TRPC4beta/mu-opioid, DAMGO-evoked Fluo4 calcium flux; stronger effect = lower value; actives 0.39% (n = 300,000); AID 2247; B-score at 10 µM;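 active = B-score over 3 SD under the library average, no early fluorescence shift, positive overall ratio signal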
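Assay system: HEK293 cells with stable TRPC4beta plus mu-opioid receptor expression; Probe or stimulus: DAMGO in two steps, submaximal then maximal; Dosing: single-point compound dosing; Measured by: Fluo4 calcium-dye fluorescence, kinetic read; Read-out basis: B score from integrated Fluo4 fluorescence ratio.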
TRPC6 inh = blocks the mouse TRPC6 cation channel; Q61143; HEK293-TRPC6, membrane potential dye, ACh-evoked depolarization; stronger effect = lower value; B-score at 10 µM; actives 1.1% (n = 310,000);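 active = B-score under library mean minus 3 SD, initial fluorescence not abnormally high, positive integrated signal ratio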;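 also: B-score derived from integrated fluorescence ratio over the kinetic read; more negative B-score means stronger inhibition of depolarization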
TRPC4 sel inh 2 = second check of whether TRPC6 inhibitors also affect mouse TRPC4 | HEK293 TRPC4/MOR, membrane potential dye fluorescence; channel activated by saturating DAMGO dose | actives 42% (n = 920) | shares compounds with TRPC6 inh | inhibition, % at 10 µM;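 active = compounds whose fluorescence signal differed from control wells by over 3 SD, either direction, in both duplicate plates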
TRPC4 spec = mouse TRPC4 off-target activity of TRPC6 inhibitors; HEK293 TRPC4/mu-opioid, membrane potential fluorescence; actives 61% (n = 920); activity change, negative = inhibition, % at 10 µM; AID 2777; shares compounds with TRPC6 inh;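 active = rise or fall in signal beyond 3 SD of buffer-only wells in both replicate plates, either sign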;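 also: integrated kinetic ratio of fluorescence range over baseline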
HEK293 MPD ctr 2-1 = second counter-screen for TRPC6 inhibitors: parental HEK293 cells; shares compounds with TRPC6 inh; parental HEK293 membrane potential dye fluorescence; maximal acetylcholine challenge after compound addition; signal change vs control, % at 10 µM; actives 31% (n = 920);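 active = membrane potential signal moving either way by over 3 SD of the maximum-effect control, in both duplicate plates, meaning non-specific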
HEK293 MPD ctr-1 = counter-screen for TRPC6 inhibitors: effect in parental HEK293 cells; actives 60% (n = 920); AID 2780; parental HEK293 membrane potential dye fluorescence; membrane potential signal change, % at 10 µM; shares compounds with TRPC6 inh;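 active = membrane potential signal shifting up or down by more than 3 SD of buffer-only wells, on both duplicate plates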
HEK293 MPD ctr-2 = checks TRPC6 modulator effects in parental HEK293 cells; shares compounds with TRPC6 inh; membrane potential dye fluorescence; membrane potential signal change, % at 10 µM; actives 51% (n = 2,400); AID 488924;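 active = membrane potential signal moves up or down beyond 5 SD from buffer-only wells, on both duplicate plates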
HEK293 MPD ctr 2-2 = second counter-screen for TRPC6 modulators: effect in parental HEK293 cells. shares compounds with TRPC6 inh. membrane potential dye fluorescence; after compound, maximal acetylcholine stimulation. inhibition, % at 10 µM. actives 14% (n = 2,400);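 active = membrane potential signal drops by more than 5 SD from the mean control signal, in both duplicate plates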;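 also: plate controls were acetylcholine ECmax control wells for no effect and buffer only wells for full effect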
TRPC4 ctr mod = selectivity of TRPC6 modulators against mouse TRPC4 | AID 488927 | shares compounds with TRPC6 inh | HEK293 TRPC4/mu-opioid, membrane potential fluorescence | actives 69% (n = 2,400) | percent change from control (negative = decrease, positive = increase), % at 10 µM;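 active = membrane potential signal moved up or down beyond 5 SD of buffer control wells, in both duplicate plates, actives on both sides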;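 also: plate controls were assay buffer wells for no effect and DAMGO maximal-effect wells for full effect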
TRPC4 ctr inh 2 = mouse TRPC4 off-target activity of TRPC6 modulators, second screen; shares compounds with TRPC6 inh; HEK293 TRPC4/mu-opioid, membrane potential dye fluorescence; stimulated with maximal-effect DAMGO; inhibition, % at 10 µM; actives 55% (n = 2,400); AID 488928;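 active = drop in membrane potential signal beyond 5 SD of the control wells in both duplicate plates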;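 also: TRPC4 counter screen for TRPC6 hits run under conditions tuned for TRPC6 not TRPC4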
TRPC6 inh conf = confirmation of mouse TRPC6 inhibitors | AID 488960 | inhibition, % at 10 µM | actives 43% (n = 3,300) | shares compounds with TRPC6 inh | HEK293-TRPC6, membrane potential dye, ACh-evoked depolarization;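 active = fluorescence ratio falls more than 5 SD below the full-stimulation control mean, in both duplicate runs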;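 also: integrated fluorescence ratio of peak minus minimum over baseline after agonist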
TRPC6 act conf = confirmation of mouse TRPC6 activators; shares compounds with TRPC6 inh; HEK293-TRPC6 membrane potential dye fluorescence, FDSS; activation, % at 10 µM; actives 11% (n = 2,800);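 active = ratio signal rise beyond 5 SD above unstimulated control wells' mean, seen in both duplicate runs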;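 also: plate controls were buffer EC0 wells for no effect and acetylcholine ECmax response for full effect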
The depositor's hits bear a star; i = inactive; · = no result shown; + = active, no number.

SMILES	TRPC4 act	TRPC4 potent	TRPC6 act	TRPC4 block	TRPC6 inh	HEK293 MPD ctr-2	HEK293 MPD ctr 2-2	TRPC4 ctr mod	TRPC4 ctr inh 2	TRPC6 inh conf	TRPC6 act conf	others
O=C(c1c(F)cccc1F)N1CCC(O)(c2ccc(F)cc2)CC1	i	i	i	i	i	·	·	·	·	·	·
CCN(CC)C(=O)C1CCN(C(=O)c2oc3ccc(C)cc3c2C)CC1	i	i	i	i	i	·	·	·	·	·	·
CCOc1cc(/C=C/C(=O)c2ccc(OC)c(CN3CCOCC3)c2)cc(Br)c1O	i	i	20*	i	i	184%*	i	26%*	i	i	42%*
Cc1onc(-c2ccccc2)c1C(=O)NC(=S)NNC(=O)c1ccncc1	i	i	i	i	i	·	·	·	·	·	·
COc1ccc(S(=O)(=O)N2CCCCCC2)cc1Br	i	i	i	i	-6.4*	i	i	9.0%*	i	46%*	i
CCN(CC)CCNC(=O)COc1ccc(OC)cc1	i	i	i	i	i	·	·	·	·	·	·
Cc1cccc(C(=O)NN2C(=O)C3C(c4ccccc4)C=CC(c4ccccc4)C3C2=O)c1 (stereo not drawn)	i	i	i	i	-5*	i	i	i	i	i	i
CCOc1[nH]n(-c2ccccc2)c(=O)c1C=Nc1ccc(F)cc1F	i	i	i	i	i	·	·	·	·	·	·
CCCCC1(C)OC(=O)C(=Cc2ccc(N(CC)CC)cc2)C(=O)O1 (stereo not drawn)	i	i	36*	i	i	+	i	186%*	i	i	368%*
Cc1c(C)n(CCCN(C)C)c2ncnc(Nc3ccc(F)cc3)c12	i	i	i	i	-6.3*	-144%*	i	-30%*	38%*	40%*	i
CC(=O)Oc1ccc(N(C(C)=O)S(=O)(=O)c2ccc3ccccc3c2)cc1	i	i	i	i	i	·	·	·	·	·	·
Cc1[nH]c2ccccc2c1SCCN	i	i	i	i	i	·	·	·	·	·	·
Cc1ccccc1OCC(=O)N=Nc1c(O)n(C)c2ccccc12	i	i	i	i	i	·	·	·	·	·	·
CC(C)NC(=O)CCc1nc2cccnc2n1-c1ccccc1	i	i	i	i	-5.9*	i	i	i	i	i	i
C=CC(=O)N(CCC)C(c1ccccc1)c1ccccc1OC (stereo not drawn)	i	i	i	i	i	·	·	·	·	·	·
COCCCNC(=O)CCC(=O)Nc1ccc2nc(N3CCOCC3)cc(C)c2c1	i	i	i	i	-6.8*	·	·	·	·	64%*	i	TRPC4 sel inh 2=i;TRPC4 spec=-28%*;HEK293 MPD ctr 2-1=i;HEK293 MPD ctr-1=-360%*
Cc1ccc(-c2[nH]c3ccccc3c2SCCN)cc1	i	i	i	-7*	-6.7*	·	·	·	·	i	i	TRPC4 sel inh 2=36%*;TRPC4 spec=-12%*;HEK293 MPD ctr 2-1=i;HEK293 MPD ctr-1=-296%*
CC(C)(O)C#Cc1ccc(CN2CCN(C3CCCCC3)C(CCO)C2)s1 (stereo not drawn)	i	i	i	i	-7.4*	·	·	·	·	i	i	TRPC4 sel inh 2=i;TRPC4 spec=i;HEK293 MPD ctr 2-1=i;HEK293 MPD ctr-1=i
CCN1CCN(c2cc(C)c3cc(NC(=S)NCCN(C)C)ccc3n2)CC1	i	i	i	i	i	·	·	·	·	·	·
OC(C#CCCN1CCCCC1)(c1ccccc1)C1CCCCC1 (stereo not drawn)	i	i	i	i	-7.5*	·	·	·	·	75%*	·	TRPC4 sel inh 2=i;TRPC4 spec=23%*;HEK293 MPD ctr 2-1=i;HEK293 MPD ctr-1=15%*
CC(C)NC(=S)N1CCN(c2ncccn2)CC1	i	i	i	i	-5.4*	i	i	17%*	i	i	i
COc1ccc(Br)c(C(=O)NCC2CCCCC2)c1	i	i	i	i	-5.2*	i	i	44%*	54%*	i	·
COc1ccc(S(=O)(=O)Nc2ccc(N3CCOCC3)nc2)cc1	i	i	i	i	-5*	i	i	i	i	i	i
CC(C)(C)SCCNC(=O)COc1ccc(Cl)cc1	i	i	i	i	-5.3*	i	i	i	i	i	·
O=C1c2cccc3cccc(c23)C(=O)N1CCCN1CCN(c2ccc(F)cc2)CC1	i	i	i	i	-7.1*	i	i	-12%*	66%*	i	i
O=C(O)CCC(=O)N1CCN(Cc2ccc3c(c2)OCO3)CC1	i	i	i	i	-6.8*	·	·	·	·	i	i	TRPC4 sel inh 2=i;TRPC4 spec=i;HEK293 MPD ctr 2-1=i;HEK293 MPD ctr-1=i
Cc1ccc(OCC(O)CN2CCN(Cc3ccc4c(c3)OCO4)CC2)cc1C (stereo not drawn)	i	i	i	i	i	·	·	·	·	·	·
COC(=O)C1CC(=O)N(Cc2ccccc2)C1 (stereo not drawn)	i	i	i	i	i	·	·	·	·	·	·
CCOC(=O)c1nc(NCc2ccccc2)c2ccccc2n1	i	i	i	i	i	·	·	·	·	·	·

Screening data as filed in PubChem BioAssay.
